# Measured values: publication PMC6358549 (Molecular Metabolism, 2018)
# Where two headings read alike, the source gives them in different places. No end group written: not given here.
# Tests used:
# [1] = general statement in the discussion, no reference given; cited from earlier work
# [2] = test system: DIO mice; assay: body weight change on chronic treatment of DIO mice; format: in vivo, mouse
# [3] = target: T1, mouse GLP-1R (Mus musculus, UniProt O35659); assay: luciferase reporter gene assay, antagonism at mouse GLP-1R; format: cell-based; conditions: native hormone at EC90; Figure 5E
# T1 sequence (O35659 22-463): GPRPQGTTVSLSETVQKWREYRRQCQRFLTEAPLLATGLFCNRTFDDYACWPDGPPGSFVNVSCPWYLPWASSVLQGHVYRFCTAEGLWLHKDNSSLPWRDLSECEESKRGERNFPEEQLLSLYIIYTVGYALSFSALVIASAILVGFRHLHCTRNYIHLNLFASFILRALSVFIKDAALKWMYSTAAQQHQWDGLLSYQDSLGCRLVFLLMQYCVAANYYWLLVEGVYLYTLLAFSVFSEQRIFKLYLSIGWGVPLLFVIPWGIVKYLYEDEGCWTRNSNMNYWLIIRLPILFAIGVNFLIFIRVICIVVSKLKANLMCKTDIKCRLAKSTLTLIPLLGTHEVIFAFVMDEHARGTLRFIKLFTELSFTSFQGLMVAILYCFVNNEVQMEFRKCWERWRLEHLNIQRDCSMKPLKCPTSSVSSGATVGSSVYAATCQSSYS
# [4] = target: mouse glucagon receptor (GcgR) (Mus musculus, UniProt Q61606); assay: luciferase reporter gene assay, antagonism at mouse glucagon receptor; format: cell-based; conditions: native hormone at EC90; Figure 5
# [5] = target: T2, hGIPR (Homo sapiens, UniProt P48546); assay: luciferase reporter gene assay, antagonism at human GIPR; format: cell-based; conditions: co-incubated with native GIP at its EC50; 1% ovalbumin; Figure 5A
# T2 sequence (P48546 22-466): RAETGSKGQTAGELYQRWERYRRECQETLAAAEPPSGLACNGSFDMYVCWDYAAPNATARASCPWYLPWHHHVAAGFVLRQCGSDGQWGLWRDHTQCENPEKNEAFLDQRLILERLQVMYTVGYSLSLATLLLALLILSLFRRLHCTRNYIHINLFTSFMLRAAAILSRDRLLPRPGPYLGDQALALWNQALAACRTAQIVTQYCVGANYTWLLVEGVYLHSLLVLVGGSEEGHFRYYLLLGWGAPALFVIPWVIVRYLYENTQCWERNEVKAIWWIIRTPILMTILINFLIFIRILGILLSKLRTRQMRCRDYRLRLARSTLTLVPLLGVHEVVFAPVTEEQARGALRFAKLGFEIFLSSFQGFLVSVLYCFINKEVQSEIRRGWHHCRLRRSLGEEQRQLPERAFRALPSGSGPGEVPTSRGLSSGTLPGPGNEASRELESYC
# How it was run: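 HEK293 or BHK cells overexpressing the human receptor with a CRE-linked firefly luciferase reporter were serum-deprived for 16 h. They were then incubated 5 h at 37 °C, 5% CO2 with native GIP at constant concentration plus serial dilutions of test compound. Luminescence was read after adding luciferase substrate. Each concentration was run in duplicate, and potency was fitted per experiment by non-linear three-parameter regression.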
# [6] = target: T3, mGIPR (Mus musculus, UniProt Q0P543); assay: cAMP-response-element luciferase reporter gene assay, agonism at mouse GIPR; format: cell-based; conditions: Figure 5D
# T3 sequence (Q0P543 19-460): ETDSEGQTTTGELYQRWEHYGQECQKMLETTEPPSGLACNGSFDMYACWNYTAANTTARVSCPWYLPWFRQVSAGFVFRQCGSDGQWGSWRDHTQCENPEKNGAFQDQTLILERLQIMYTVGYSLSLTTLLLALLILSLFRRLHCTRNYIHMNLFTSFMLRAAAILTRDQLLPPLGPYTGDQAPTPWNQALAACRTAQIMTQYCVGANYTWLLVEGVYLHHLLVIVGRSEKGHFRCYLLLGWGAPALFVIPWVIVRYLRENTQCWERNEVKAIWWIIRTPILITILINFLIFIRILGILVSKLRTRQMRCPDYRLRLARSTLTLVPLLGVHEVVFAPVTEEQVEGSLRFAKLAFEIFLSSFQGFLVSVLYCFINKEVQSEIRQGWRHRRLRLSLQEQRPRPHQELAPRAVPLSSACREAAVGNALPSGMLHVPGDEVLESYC
# [7] = aqueous solubility and aggregation; format: physicochemical; conditions: statement in the discussion, method not given
# [8] = target: T2, hGIPR; assay: cAMP-response-element luciferase reporter gene assay, agonism at human GIPR; format: cell-based; conditions: Figure 5B
# [9] = test system: healthy human volunteers; conditions: cited from earlier work
# [10] = test system: rat GIPR; conditions: cited from earlier work
# Chain of mouse glucagon receptor (GcgR) (Q61606 27-485): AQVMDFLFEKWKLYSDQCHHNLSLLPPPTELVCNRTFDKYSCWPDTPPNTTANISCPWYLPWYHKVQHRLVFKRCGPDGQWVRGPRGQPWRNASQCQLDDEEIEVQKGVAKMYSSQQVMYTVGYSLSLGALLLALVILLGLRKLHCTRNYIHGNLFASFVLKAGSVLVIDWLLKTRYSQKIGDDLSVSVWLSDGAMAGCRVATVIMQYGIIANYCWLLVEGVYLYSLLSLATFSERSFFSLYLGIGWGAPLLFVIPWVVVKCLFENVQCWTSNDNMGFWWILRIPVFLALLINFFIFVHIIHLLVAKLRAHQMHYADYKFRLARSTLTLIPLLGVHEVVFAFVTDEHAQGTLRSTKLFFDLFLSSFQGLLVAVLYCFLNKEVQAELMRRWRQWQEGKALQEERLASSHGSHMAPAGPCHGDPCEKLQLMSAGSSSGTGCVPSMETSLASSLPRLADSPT
substance,measurement,setting,value
"Native, full-length GIP: native, full-length GIP",aggregation in liquid formulations,[1],prone to aggregation
same,aqueous solubility,[1],limited aqueous solubility
liraglutide [reference compound],body weight lowered by,"[2]; daily sc liraglutide 10 nmol/kg, Figure 5H",10.9%
hGIP(5–42) N^αAc K10[γEγE-C16] Arg18 [acyl GIPR antagonist],cross-reactive antagonism to mouse GLP-1R,[3],did not demonstrate any cross-reactive antagonism
same,change in body weight relative to vehicle controls,"[2]; daily sc 300 nmol/kg or 1 μmol/kg for ten days, N = 8",did not cause any measurable change in body weight
same,cross-reactive antagonism to mouse glucagon receptor (GcgR),[4],did not demonstrate any cross-reactive antagonism
same,hGIPR antagonism,[5],potent antagonism
same,partial agonism at mGIPR,[6],did not exhibit any degree of partial agonism
same,aqueous solubility,[7],sufficient aqueous solubility
same,partial agonism at hGIPR,[8],did not exhibit any degree of partial agonism
"hGIP (3–30)-NH2: peptide-based GIPR antagonist from the literature (EGTFISDYSIAMDKIHQQDFVNWLLAQK-NH2; UniProt P09681 54-81, looked up, fragment)",insulinotropic response to GIP co-infusion,[9],blocked a majority of the insulinotropic response
same,affinity for the rat GIPR relative to hGIPR,[10],substantially reduced affinity
